In article PMC12236005 (Journal of Nanobiotechnology, 2025):

Experiments:
H2O2 treated H9c2 cells [1] = assay: Intracellular ROS, DHE probe; assay type: cell-based; settings: DHE staining, 4 h treatment, n = 5
Method in brief: (§1)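 H9c2 cells cultured 24 h, then exposed to test compound for 4 h. Stained with a fluorescent probe: DHE for ROS, O38 for NO. Fluorescence microscopy, with mean fluorescence intensity taken per image. n = 5.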

H9c2 cells [2] = assay: Apoptosis by flow cytometry, Annexin V-PI staining; assay type: cell-based; settings: H9c2 + H2O2, 24 h treatment, n = 3
HUVECs [3] = assay: HUVEC migration; assay type: cell-based, human; settings: H2O2 treated; scratch assay 24 h and Transwell assay 8 h; n = 5
Method in brief: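 Two formats. Scratch: HUVECs pre-stained with green fluorescent dye and grown to a confluent monolayer. Gap scratched with a pipette tip, then fresh medium with test compound added. Fluorescence images at 0 and 24 h give the percentage of wound area healed. Transwell: 8.0-µm pores, 8 × 10^4 cells in serum-free medium above, 10% FBS medium with test compound below, 8 h. Migrated cells stained with 0.1% crystal violet and counted in five random fields. n = 5.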

H2O2-treated H9c2 cells = assay: Mitochondria-related cell injury probes; assay type: cell-based; settings: 6 h treatment, n = 5; for mitochondrial membrane potential: JC-10 probe
Method in brief: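 H9c2 cells were seeded and grown 24 h, then treated for 6 h and stained with JC-10. Fluorescence images were taken, and membrane potential was expressed as the ratio of red to green fluorescence intensity. n = 5.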

HUVECs [4] = assay: Western blotting of VEGF, p-eNOS, eNOS; assay type: cell-based, human; settings: H2O2 treated HUVECs, immunoblot; n = 3
Method in brief: (§2)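 Lysates from HUVECs or H9c2 cells were protein-quantified by BCA. Equal amounts were run on SDS-PAGE and transferred to PVDF. Membranes were blocked with 5% non-fat milk and probed with primary and secondary antibodies. Bands were detected by ECL chemiluminescence and quantified by densitometry. n = 3.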

H2O2 treated H9c2 cells [5] = assay: Intracellular ONOO-/RNS, O58 probe; assay type: cell-based; settings: 4 h treatment, n = 5
Method in brief: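 H9c2 cells (high-glucose DMEM, 10% FBS) were seeded and grown 24 h, then treated 4 h. Cells were stained with BBoxiProbe O58 for ONOO−, imaged by fluorescence microscopy, and mean fluorescence intensity was quantified. n = 5.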

H2O2 treated H9c2 cells [6] = assay: Intracellular NO, O38 probe; assay type: cell-based; settings: 4 h treatment, n = 5
Method in brief: as §1

MI mice = assay type: in vivo, C57BL/6 mice
H9c2 cells [7] = assay: Cell protection under H2O2, CCK-8; assay type: cell-based; settings: 10 µM equivalent of PBA or/and ISN, 500 µM H2O2, 24 h, n = 5
Method in brief: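 H9c2 cells (high-glucose DMEM, 10% FBS) seeded at 5 × 10^3/well and grown 24 h. Medium then replaced with treatments at 10 µM PBA and/or ISN equivalent, followed by 500 µM H2O2, with PBS as control. After 24 h, cells were given fresh medium containing 10% CCK-8 for 4 h. Supernatant absorbance was read at 450 nm to calculate viability.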

H9c2 cells [8] = assay: Western blotting of oxidative stress, inflammation and apoptosis proteins; assay type: cell-based; settings: H2O2 treated H9c2 cells, n = 3
Method in brief: as §2

[9] = DLS and TEM of self-assembled nanoaggregates; assay type: physicochemical; settings: self-assembly in aqueous solution; TEM images and DLS
HUVECs [10] = assay: Intracellular ROS, NO and RNS probes in HUVECs; assay type: cell-based, human; settings: H2O2 treated HUVECs, O38 probe; n = 5
Method in brief: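 HUVECs (endothelial cell medium, 5% FBS plus growth supplements) were seeded and grown 24 h, then treated 4 h. Cells were stained with BBoxiProbe O38 for NO, imaged by fluorescence microscopy, and mean fluorescence intensity was quantified. Mean ± SEM, n = 5.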

H9c2 cells [11] = assay: Mitochondria TEM and cellular ATP; assay type: cell-based
HUVECs [12] = assay: HUVEC tube formation assay; assay type: cell-based, human; settings: H2O2-treated HUVECs on Matrigel, 6 h; n = 5
Method in brief: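 HUVECs (2.5 × 10^4 per well) seeded on Matrigel-coated wells with test compound and incubated 6 h. Bright-field images from five random fields scored for tube length, branching length and junction number. n = 5.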

HUVECs [13] = assay: HUVEC survival under oxidative stress; assay type: cell-based, human; settings: H2O2, calcein-AM/PI staining and CCK-8 assay; n = 5
Method in brief: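 CCK-8: 5 × 10^3 cells/well plated 24 h, then medium with test compound (10 µM equivalent of PBA and/or ISN) and 500 µM H2O2 (PBS control). After 24 h, 10% CCK-8 for 4 h, absorbance at 450 nm. Live/dead: 1 × 10^5 cells/well plated 24 h, treated 24 h, calcein AM/PI stain 30 min, fluorescence imaging, dead/live ratio quantified. n = 5.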

cells = assay: NO release from culture medium of cells, Griess assay; assay type: cell-based; settings: PDCs 10 µM
Method in brief: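 PDCs (10 µM) were incubated with cells pretreated with PBS or H2O2 for 24 h. NO in the culture medium was measured by Griess assay at 0 h and 24 h.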

[14] = In vivo distribution of Cy5.5-labeled PDCs; set-up: species or system mice
Method in brief: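 Male C57BL/6 mice (10-week-old), sham or MI, received Cy5.5-labelled PDCs by tail-vein injection. A scrambled-peptide (non-targeting) conjugate served as control, and dye-labelled conjugates were normalised to equal fluorescence by UV-Vis. At 2 h and 6 h mice were euthanised. Hearts, lungs, livers, spleens and kidneys were imaged ex vivo and average radiance quantified.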

DPPH assay = settings: PDCs 0-200 µM, DPPH 500 µM, 30 min in darkness, absorbance 517 nm; n = 3
Method in brief: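 DPPH solution (500 µM before mixing) was combined with PDC solutions at 0, 5, 10, 25, 50, 100 and 200 µM and kept 30 min in darkness. Absorbance was read at 517 nm and scavenged DPPH calculated. Mean ± SEM, n = 3.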

ABTS assay = settings: test kit; n = 3
[15] = immunofluorescence, 28 days after MI, n = 4

## OCc1ccc(O)cc1 [4-HBA, 4-hydroxybenzyl alcohol]
H2O2 treated H9c2 cells [1]
  intracellular ROS level: mitigate intracellular ROS in a concentration-dependent manner

## O=[N+]([O-])O[C@@H]1CO[C@H]2[C@@H]1OC[C@@H]2O [ISN, isosorbide mononitrate, reference compound]
H9c2 cells [2]
  apoptosis percentage: 32.2%
HUVECs [3]
  migration of HUVECs: barely promoted the H2O2-inhibited migration of HUVECs
H2O2-treated H9c2 cells
  mitochondrial membrane potential: negligible influence on the restoration of mitochondrial membrane potential
HUVECs [4]
  expression of VEGF and p-eNOS/eNOS ratio: nor did it reverse the downregulated expression of angiogenesis-related proteins
H2O2 treated H9c2 cells [5]
  intracellular concentration of peroxynitrite (ONOO-) / RNS: dramatically elevated the intracellular concentration of peroxynitrite
H2O2 treated H9c2 cells [6]
  intracellular level of NO: significantly increased the intracellular level of NO
H2O2 treated H9c2 cells [1]
  intracellular ROS level: did not change the level of ROS inside cells
MI mice; DHE staining, day 1 after MI, i.v. 200 µg/kg equivalent of ISN, n = 4
  ROS in heart tissue: little effects on tissue abundance of ROS
MI mice; O56 staining, day 1 after MI, i.v. 200 µg/kg equivalent of ISN, n = 4
  RNS in heart tissue: promoted vast generation of RNS
MI mice; [15]
  angiogenesis in the border zone of infarct region (CD31+ capillaries, α-SMA+ arterioles): didn’t have any effects of neovascularization
H9c2 cells [7]
  viability of H9c2 challenged with H2O2: increased the loss of myocytes

## CSTSMLKAC [CTP-PBA-ISN]
H9c2 cells [2]
  apoptosis percentage: 15.6%
HUVECs [3]
  migration of HUVECs: migration to the level similar to those of H2O2-untreated control
H2O2-treated H9c2 cells; Fluo-4 AM staining
  cytoplasmic calcium level: reversed the abnormal elevation of cytoplasmic calcium level
H2O2-treated H9c2 cells
  mitochondrial membrane potential: potently restored the cross-membrane potential of mitochondria
H2O2-treated H9c2 cells; MitoSOX staining
  mitochondrial ROS: most effective in blocking the H2O2-induced overproduction of ROS in mitochondria
H9c2 cells [8]; immunoblot
  TNF-α and IL-6 protein expression: capably reversed such elevation
  intracellular expression of Nrf2, HO-1 and NQO-1: downregulated intracellular expression of Nrf2, HO-1 and NQO-1
H9c2 cells [8]; western blotting
  expression of BAX, Caspase3 and Bcl-2: most effective in downregulation of apoptosis proteins (BAX, Caspase3) and upregulation of anti-apoptosis protein (Bcl-2)
[9]
  diameter of spherical nanoaggregates: 47 ± 4 nm
HUVECs [10]
  intracellular NO delivery: maximizing intracellular NO delivery
HUVECs [4]
  expression of VEGF and p-eNOS/eNOS ratio: remarkably upregulated
H2O2 treated H9c2 cells [5]
  intracellular concentration of peroxynitrite (ONOO-) / RNS: did not increase the intracellular concentration of RNS
H9c2 cells [11]; H9c2 under H2O2, ATP assay kit, n = 3
  ATP content: increased ATP content
H9c2 cells [11]; H9c2 under H2O2, TEM
  structure of mitochondria: preserved the normal structure of mitochondria
H2O2 treated H9c2 cells [6]
  intracellular level of NO: significantly increased the intracellular level of NO
HUVECs [12]
  tube formation (pseudopod length, number of junction, degree of branch): facilitated recovery in pseudopod length, number of junction and degree of branch
MI mice; Masson's trichrome, 28 days after MI, n = 4
  fibrotic area and infarct wall thickness: reduced fibrotic area and increased infarct wall thickness
MI mice; TEM of tissue slices, 3 days after MI
  ultrastructure of myocardial mitochondria: ameliorated myocardial fiber rupture, mitochondrial damage and increased mitochondrial numbers
MI mice; TUNEL staining, 3 days after MI, n = 4
  apoptosis cardiomyocytes in infarcted myocardial tissue: lowest number of apoptosis cardiomyocytes
MI mice; WGA staining, 28 days after MI, n = 5
  cross-sectional area of cardiomyocytes: smaller cross-sectional area of cardiomyocytes
MI mice; Western blot, 1 day after MI, n = 3
  OS proteins (NRF2, HO-1, NQO-1) and pro-inflammation cytokines (TNF-α, IL-6) in the heart: significant decrease
MI mice; immunoblot, 3 days after MI, n = 3
  protein expressions of CS, IDH2 and OGDH in heart tissues: facilitated recovery of these downregulated mitochondria related rate-limiting enzymes
MI mice; [15]
  angiogenesis in the border zone of infarct region (CD31+ capillaries, α-SMA+ arterioles): greatly promoted
  macrophage phenotype (CD86 / CD206): established a M2-dominant macroenvironment
MI mice; n = 3
  infarct area: greatly reduced
HUVECs [13]
  bio-viability and apoptosis of HUVECs under oxidative stress: most effective in maintaining bio-viability and inhibiting apoptosis
cells; cells treated with H2O2, 24 h
  NO concentration in culture medium: significantly increased NO concentration
cells; cells without H2O2 treatment, 24 h
  NO release in culture medium: moderated NO release
[14]; sham and MI animals, extended time after injections, n = 3
  accumulation in other organs: accumulated in the kidneys, livers, and lungs
DPPH assay
  free radical clearance, DPPH assay: dose-dependent manner
ABTS assay
  ROS clearance, ABTS assay: dose-dependent manner
H9c2 cells [7]
  viability of H9c2 challenged with H2O2: potent preservation of cell survival

## CSTSMLKAC [CTP-PBA]
H9c2 cells [2]
  apoptosis percentage: 20.3%
H2O2-treated H9c2 cells
  mitochondrial membrane potential: limited effects
H2O2 treated H9c2 cells [5]
  intracellular concentration of peroxynitrite (ONOO-) / RNS: downregulation of RNS inside cells
H9c2 cells [7]
  viability of H9c2 challenged with H2O2: only partially restored the viability of H9c2

## CSTSMLKAC [Cy5.5-CTP-PBA-ISN]
[14]; MI mice, 2 h after injection via tail veins, ex vivo imaging
  fluorescent signal of infarcted hearts: bright fluorescent signal
